What was measured:
Mus musculus [1] = assay: Reduction of PTEN mRNA level in ip dosed BALB/c mouse liver after 72 hrs; type: functional
Mus musculus [2] = species on record: Mus musculus; assay: Binding affinity to mouse PTEN mRNA assessed as melting temperature
Outline: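 Tm of ASO–RNA duplex, i.e. melting temperature of the ASO hybridised to its complementary RNA.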

bEND = assay: Reduction in mouse PTEN mRNA level expressed in mouse bEND cells; type: functional, cell-based
Outline: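 bEND mouse brain endothelial cells transfected with ASO using lipofectin; PTEN mRNA reduction measured over a dose range; IC50 taken from dose-response curves.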

Row | Tm (Mus musculus [2]) | IC50 (bEND) | SMILES | ED50 (Mus musculus [1])
1 | 50.8 °C | > 20 nM | COCCO[C@@H]1[C@H](O)[C@@H](COP(O)(=S)O[C@H]2[C@@H](OCCOC)[C@H](n3ccc(=O)[nH]c3=O)O[C@@H]2COP(O)(=S)O[C@H]2C[C@H](n3cc(C)c(=O)[nH]c3=O)O[C@@H]2COP(O)(=S)O[C@H]2[C@@H](O)[C@H](n3cnc4c3N=CNC4N)O[C@@H]2COP(O)(=S)O[C@H]2[C@@H](O)[C@H](n3cnc4c(=O)[nH]c(N)nc43)O[C@@H]2COP(O)(=S)O[C@H]2[C@@H](O)[C@H](n3ccc(N)nc3=O)O[C@@H]2COP(O)(=S)O[C@H]2[C@@H](O)[C@H](n3cnc4c(N)ncnc43)O[C@@H]2COP(O)(=S)O[C@H]2[C@@H](O)[C@H](n3ccc(N)nc3=O)O[C@@H]2COP(O)(=S)O[C@H]2[C@@H](O)[C@H](n3cc(C)c(=O)[nH]c3=O)O[C@@H]2COP(O)(=S)O[C@H]2[C@@H](O)[C@H](n3cnc4c(=O)[nH]c(N)nc43)O[C@@H]2COP(O)(=S)O[C@H]2[C@@H](O)[C@H](n3cnc4c(=O)[nH]c(N)nc43)O[C@@H]2COP(O)(=S)O[C@H]2[C@@H](O)[C@H](n3ccc(N)nc3=O)O[C@@H]2COP(O)(=S)O[C@H]2[C@@H](OCCOC)[C@H](n3cc(C)c(N)nc3=O)O[C@@H]2COP(O)(=S)O[C@H]2[C@@H](OCCOC)[C@H](n3ccc(=O)[nH]c3=O)O[C@@H]2COP(=O)(O)O)O[C@H]1n1cc(C)c(N)nc1=O (stereo partly specified) | > 45 mg/kg
2 | 57.6 °C | 5 nM | COC[C@@H]1O[C@H]2[C@H](n3cc(C)c(N)nc3=O)O[C@]1(COP(O)(=S)O[C@H]1[C@H]3O[C@@H](COC)[C@]1(COP(O)(=S)O[C@H]1C[C@H](n4cc(C)c(=O)[nH]c4=O)O[C@@H]1COP(O)(=S)O[C@H]1[C@@H](O)[C@H](n4cnc5c4N=CNC5N)O[C@@H]1COP(O)(=S)O[C@H]1[C@@H](O)[C@H](n4cnc5c(=O)[nH]c(N)nc54)O[C@@H]1COP(O)(=S)O[C@H]1[C@@H](O)[C@H](n4ccc(N)nc4=O)O[C@@H]1COP(O)(=S)O[C@H]1[C@@H](O)[C@H](n4cnc5c(N)ncnc54)O[C@@H]1COP(O)(=S)O[C@H]1[C@@H](O)[C@H](n4ccc(N)nc4=O)O[C@@H]1COP(O)(=S)O[C@H]1[C@@H](O)[C@H](n4cc(C)c(=O)[nH]c4=O)O[C@@H]1COP(O)(=S)O[C@H]1[C@@H](O)[C@H](n4cnc5c(=O)[nH]c(N)nc54)O[C@@H]1COP(O)(=S)O[C@H]1[C@@H](O)[C@H](n4cnc5c(=O)[nH]c(N)nc54)O[C@@H]1COP(O)(=S)O[C@H]1[C@@H](O)[C@H](n4ccc(N)nc4=O)O[C@@H]1COP(O)(=S)O[C@H]1[C@H]4O[C@@H](COC)[C@]1(COP(O)(=S)O[C@H]1[C@H]5O[C@@H](COC)[C@]1(CO)O[C@H]5n1ccc(=O)[nH]c1=O)O[C@H]4n1cc(C)c(N)nc1=O)O[C@H]3n1ccc(=O)[nH]c1=O)[C@H]2O (stereo partly specified) | 25 mg/kg

Source: ChEMBL document CHEMBL1140861, “Short antisense oligonucleotides with novel 2'-4' conformationaly restricted nucleoside analogues show improved potency without increased toxicity in animals” (J Med Chem, 2009)
